{"source": "ChEMBL document CHEMBL4152257", "about": "“Discovery of novel β-carboline/acylhydrazone hybrids as potent antitumor agents and overcome drug resistance” (Eur J Med Chem, 2018)", "key": {"MCF7 [1]": {"system": "MCF7", "assay": "Antiproliferative activity against human MCF7 cells at 1 uM after 48 to 72 hrs by MTT assay relative to control", "type": "functional", "outline": "(§1)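 Single-concentration screen in the MTT proliferation assay: log-phase cells seeded and allowed to adhere, exposed to compound at 1 µM for 48 h or 72 h, MTT added for 2-3 h, formazan dissolved in DMSO; percent inhibition versus control.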"}, "NCI-H460": {"system": "NCI-H460", "assay": "Antiproliferative activity against human H460 cells at 1 uM after 48 to 72 hrs by MTT assay relative to control", "type": "functional", "outline": "as §1"}, "MCF7 [2]": {"system": "MCF7", "assay": "Antiproliferative activity against human MCF7 cells after 48 to 72 hrs by MTT assay", "type": "functional, cell-based", "outline": "(§2)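 Cells in log phase seeded and allowed to adhere, then exposed to graded compound concentrations for 48 h or 72 h; MTT added for a further 2-3 h, formazan dissolved in DMSO. IC50 taken from dose-response curves; mean ± SD of at least three independent experiments.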"}, "A549": {"system": "A549", "assay": "Antiproliferative activity against human A549 cells after 48 to 72 hrs by MTT assay", "type": "functional, cell-based", "outline": "as §2"}, "[3]": {"assay": "Resistance index, ratio of IC50 for human A549/TR cells to IC50 for human A549 cells", "type": "functional"}, "NCI/ADR-RES [4]": {"system": "NCI/ADR-RES", "assay": "Antiproliferative activity against human MCF7/ADR cells after 48 to 72 hrs by MTT assay", "type": "functional, cell-based", "outline": "as §2"}, "[5]": {"assay": "Resistance index, ratio of IC50 for human A2780T cells to IC50 for human A2780S cells", "type": "functional"}, "HUVEC": {"system": "HUVEC", "assay": "Antiproliferative activity against HUVEC after 48 to 72 hrs by MTT assay", "type": "cell-based", "details": "Homo sapiens", "outline": "as §2"}, "[6]": {"assay": "Selectivity ratio of IC50 for HUVEC to IC50 for human A2780S cells", "type": "toxicity", "details": "HUVEC versus A2780S cells"}, "[7]": {"assay": "Selectivity ratio of IC50 for HUVEC to IC50 for human A2780T cells", "type": "toxicity", "details": "HUVEC versus A2780T cells"}, "MCF7 [8]": {"system": "MCF7", "assay": "Cell cycle arrest in human MCF7 cells assessed as accumulation at S phase at 3 uM after 18 hrs by propidium iodide staining based flow cytometry (reference value: 44.80%)", "type": "functional"}, "MCF7 [9]": {"system": "MCF7", "assay": "Cell cycle arrest in human MCF7 cells assessed as accumulation at G2/M phase at 3 uM after 18 hrs by propidium iodide staining based flow cytometry (reference value: 9.98%)", "type": "functional"}, "MCF7 [10]": {"system": "MCF7", "assay": "Cell cycle arrest in human MCF7 cells assessed as accumulation at G0/G1 phase at 10 uM after 18 hrs by propidium iodide staining based flow cytometry (reference value: 45.22%)", "type": "functional"}, "MCF7 [11]": {"system": "MCF7", "assay": "Cell cycle arrest in human MCF7 cells assessed as accumulation at G0/G1 phase at 30 uM after 18 hrs by propidium iodide staining based flow cytometry (reference value: 45.22%)", "type": "functional"}, "MCF7 [12]": {"system": "MCF7", "assay": "Cell cycle arrest in human MCF7 cells assessed as accumulation at S phase at 30 uM after 18 hrs by propidium iodide staining based flow cytometry (reference value: 44.80%)", "type": "functional"}, "MCF7 [13]": {"system": "MCF7", "assay": "Cell cycle arrest in human MCF7 cells assessed as accumulation at G0/G1 phase at 100 uM after 18 hrs by propidium iodide staining based flow cytometry (reference value: 45.22%)", "type": "functional"}, "MCF7 [14]": {"system": "MCF7", "assay": "Cell cycle arrest in human MCF7 cells assessed as accumulation at S phase at 100 uM after 18 hrs by propidium iodide staining based flow cytometry (reference value: 44.80%)", "type": "functional"}, "MCF7 [15]": {"system": "MCF7", "assay": "Cell cycle arrest in human MCF7 cells assessed as accumulation at G2/M phase after 18 hrs by propidium iodide staining based flow cytometry", "type": "functional"}, "MCF7 [16]": {"system": "MCF7", "assay": "Induction of apoptosis in human MCF7 cells assessed as early apoptotic cells at 3 uM after 48 hrs by annexin V-FITC/PI dual staining based flow cytometry (reference value: 11%)", "type": "functional"}, "MCF7 [17]": {"system": "MCF7", "assay": "Induction of apoptosis in human MCF7 cells assessed as late apoptotic cells at 10 uM after 48 hrs by annexin V-FITC/PI dual staining based flow cytometry (reference value: 11.1%)", "type": "functional"}, "MCF7 [18]": {"system": "MCF7", "assay": "Induction of apoptosis in human MCF7 cells assessed as necrotic cells at 10 uM after 48 hrs by annexin V-FITC/PI dual staining based flow cytometry (reference value: 0.16%)", "type": "functional"}, "MCF7 [19]": {"system": "MCF7", "assay": "Induction of apoptosis in human MCF7 cells assessed as early apoptotic cells at 30 uM after 48 hrs by annexin V-FITC/PI dual staining based flow cytometry (reference value: 11%)", "type": "functional"}, "MCF7 [20]": {"system": "MCF7", "assay": "Induction of apoptosis in human MCF7 cells assessed as viable cells at 100 uM after 48 hrs by annexin V-FITC/PI dual staining based flow cytometry (reference value: 77.8%)", "type": "functional", "details": "MCF7, 48 h, read-out: Activity"}, "MCF7 [21]": {"system": "MCF7", "assay": "Induction of apoptosis in human MCF7 cells assessed as early apoptotic cells at 100 uM after 48 hrs by annexin V-FITC/PI dual staining based flow cytometry (reference value: 11%)", "type": "functional"}, "MCF7 [22]": {"system": "MCF7", "assay": "Induction of apoptosis in human MCF7 cells assessed as late apoptotic cells at 100 uM after 48 hrs by annexin V-FITC/PI dual staining based flow cytometry (reference value: 11.1%)", "type": "functional"}, "MCF7 [23]": {"system": "MCF7", "assay": "Induction of apoptosis in human MCF7 cells assessed as necrotic cells at 100 uM after 48 hrs by annexin V-FITC/PI dual staining based flow cytometry (reference value: 0.16%)", "type": "functional"}, "NCI/ADR-RES [24]": {"system": "NCI/ADR-RES", "assay": "Induction of apoptosis in human MCF7/ADR cells assessed as early apoptotic cells at 3 uM after 48 hrs by annexin V-FITC/PI dual staining based flow cytometry (reference value: 2.72%)", "type": "functional"}, "NCI/ADR-RES [25]": {"system": "NCI/ADR-RES", "assay": "Induction of apoptosis in human MCF7/ADR cells assessed as late apoptotic cells at 3 uM after 48 hrs by annexin V-FITC/PI dual staining based flow cytometry (reference value: 5.02%)", "type": "functional"}, "NCI/ADR-RES [26]": {"system": "NCI/ADR-RES", "assay": "Induction of apoptosis in human MCF7/ADR cells assessed as necrotic cells at 3 uM after 48 hrs by annexin V-FITC/PI dual staining based flow cytometry (reference value: 2.43%)", "type": "functional"}, "NCI/ADR-RES [27]": {"system": "NCI/ADR-RES", "assay": "Induction of apoptosis in human MCF7/ADR cells assessed as viable cells at 10 uM after 48 hrs by annexin V-FITC/PI dual staining based flow cytometry (reference value: 89.8%)", "type": "functional", "details": "read-out: Activity"}, "NCI/ADR-RES [28]": {"system": "NCI/ADR-RES", "assay": "Induction of apoptosis in human MCF7/ADR cells assessed as late apoptotic cells at 10 uM after 48 hrs by annexin V-FITC/PI dual staining based flow cytometry (reference value: 5.02%)", "type": "functional"}, "NCI/ADR-RES [29]": {"system": "NCI/ADR-RES", "assay": "Induction of apoptosis in human MCF7/ADR cells assessed as late apoptotic cells at 30 uM after 48 hrs by annexin V-FITC/PI dual staining based flow cytometry (reference value: 5.02%)", "type": "functional"}, "NCI/ADR-RES [30]": {"system": "NCI/ADR-RES", "assay": "Induction of apoptosis in human MCF7/ADR cells assessed as viable cells at 100 uM after 48 hrs by annexin V-FITC/PI dual staining based flow cytometry (reference value: 89.8%)", "type": "functional", "details": "read-out: Activity"}, "NCI/ADR-RES [31]": {"system": "NCI/ADR-RES", "assay": "Induction of apoptosis in human MCF7/ADR cells assessed as late apoptotic cells at 100 uM after 48 hrs by annexin V-FITC/PI dual staining based flow cytometry (reference value: 5.02%)", "type": "functional"}, "NCI/ADR-RES [32]": {"system": "NCI/ADR-RES", "assay": "Induction of apoptosis in human MCF7/ADR cells assessed as necrotic cells at 100 uM after 48 hrs by annexin V-FITC/PI dual staining based flow cytometry (reference value: 2.43%)", "type": "functional"}}, "data": [{"molecule": "N#Cc1ccc(COc2cccc(/C=N/NC(=O)c3cc4c(cn3)[nH]c3ccccc34)c2)cc1", "values": [{"measurement": "inhibition at 1 µM", "setting": "MCF7 [1]", "value": 59.6, "unit": "%"}, {"measurement": "inhibition at 1 µM", "setting": "NCI-H460", "value": 51, "unit": "%"}, {"measurement": "IC50", "setting": "MCF7 [2]", "value": "0.93 to 1.02", "unit": "µM"}, {"measurement": "IC50", "setting": "A549", "value": 1.37, "unit": "µM"}, {"measurement": "Ratio IC50", "setting": "[3]", "value": 2.28}, {"measurement": "IC50", "setting": "NCI/ADR-RES [4]", "value": 0.982, "unit": "µM"}, {"measurement": "Ratio IC50", "setting": "[5]", "value": 1.32}, {"measurement": "IC50", "setting": "HUVEC", "value": 88.6, "unit": "µM"}, {"measurement": "selectivity ratio", "setting": "[6]", "value": 29.3}, {"measurement": "selectivity ratio", "setting": "[7]", "value": 22.2}, {"measurement": "Activity", "setting": "MCF7 [8]", "value": 56.12, "unit": "%"}, {"measurement": "Activity", "setting": "MCF7 [9]", "value": 9.31, "unit": "%"}, {"measurement": "Activity", "setting": "MCF7 [10]", "value": 36.05, "unit": "%"}, {"measurement": "Activity", "setting": "MCF7 [11]", "value": 38.62, "unit": "%"}, {"measurement": "Activity", "setting": "MCF7 [12]", "value": 55.32, "unit": "%"}, {"measurement": "Activity", "setting": "MCF7 [13]", "value": 41.83, "unit": "%"}, {"measurement": "Activity", "setting": "MCF7 [14]", "value": 53.88, "unit": "%"}, {"measurement": "Activity", "setting": "MCF7 [15]", "value": "Dose-dependent effect"}, {"measurement": "Activity", "setting": "MCF7 [16]", "value": 15.3, "unit": "%"}, {"measurement": "Activity", "setting": "MCF7 [17]", "value": 20.1, "unit": "%"}, {"measurement": "Activity", "setting": "MCF7 [18]", "value": 0.3, "unit": "%"}, {"measurement": "Activity", "setting": "MCF7 [19]", "value": 19.4, "unit": "%"}, {"measurement": "viability at 100 µM", "setting": "MCF7 [20]", "value": 47.2, "unit": "%"}, {"measurement": "Activity", "setting": "MCF7 [21]", "value": 13, "unit": "%"}, {"measurement": "Activity", "setting": "MCF7 [22]", "value": 38.9, "unit": "%"}, {"measurement": "Activity", "setting": "MCF7 [23]", "value": 0.76, "unit": "%"}, {"measurement": "Activity", "setting": "NCI/ADR-RES [24]", "value": 2.44, "unit": "%"}, {"measurement": "Activity", "setting": "NCI/ADR-RES [25]", "value": 7.2, "unit": "%"}, {"measurement": "Activity", "setting": "NCI/ADR-RES [26]", "value": 6.04, "unit": "%"}, {"measurement": "viability at 10 µM", "setting": "NCI/ADR-RES [27]", "value": 70.1, "unit": "%"}, {"measurement": "Activity", "setting": "NCI/ADR-RES [28]", "value": 19.1, "unit": "%"}, {"measurement": "Activity", "setting": "NCI/ADR-RES [29]", "value": 21.9, "unit": "%"}, {"measurement": "viability at 100 µM", "setting": "NCI/ADR-RES [30]", "value": 53.5, "unit": "%"}, {"measurement": "Activity", "setting": "NCI/ADR-RES [31]", "value": 30.2, "unit": "%"}, {"measurement": "Activity", "setting": "NCI/ADR-RES [32]", "value": 9.14, "unit": "%"}]}]}
